Legend:
[1] = system: A2780; experiment: Cytotoxic effect on human ovarian (A2780) cancer cell line; format: functional, cell-based
[2] = target: Cyclin-dependent kinase 2/cyclin E (Homo sapiens, UniProt P24941); experiment: Inhibition of Cyclin-dependent kinase 2-cyclin E; format: protein-complex assay
How it was run: (§1)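 Cell-free kinase assay with the CDK/cyclin complex as enzyme. Read-out is phosphorylation of RB protein as substrate. IC50 values were reported.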

[3] = target: Cyclin-dependent kinase 4/cyclin D (Homo sapiens, UniProt P11802); experiment: Inhibition of Cyclin-dependent kinase 4-cyclin D; format: protein-complex assay; how it was run: as §1
[4] = target: Cyclin-dependent kinase 1/cyclin B (Homo sapiens, UniProt P06493); experiment: Inhibition of cyclin-dependent kinase 1-cyclin B; format: protein-complex assay; how it was run: as §1
[5] = species on record: Mus musculus; experiment: Compound was tested binding to mouse serum; format: functional
How it was run: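 Free versus bound fraction measured by equilibrium dialysis against mouse serum.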

[6] = system: Mus musculus; experiment: In vivo anticancer activity of compound was determined as increase in survival time of treated groups versus untreated control against P388 murine leukemia in mice at 4 mg/kg; format: functional
How it was run: (§2)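 P388 murine leukemia cells implanted ip into immunocompetent mice. Drug given ip right after implantation, then once daily for 7 days (qdx7). Efficacy read as increase in lifespan, reported as the ratio of lifespan of the treated group (T) to the control group (C) (%T/C).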

[7] = system: Mus musculus; experiment: In vivo anticancer activity of compound was determined as increase in survival time of treated groups versus untreated control against P388 murine leukemia in mice at 90 mg/kg; format: functional; how it was run: as §2

| SMILES | IC50 [2] [nM] | IC50 [3] [nM] | IC50 [4] [nM] | IC50 [1] [nM] | Binding [5] [%] | T/C [6] [%] | T/C [7] [%] |
| --- | --- | --- | --- | --- | --- | --- | --- |
| CC(C)(CO)CNCc1ccc(Nc2ncc(SCc3ncc(C(C)(C)C)o3)s2)nc1 | 3 | 26 | 18 | 3 | 90 | 156 | – |
| CC(C)(C)c1cnc(CSc2cnc(NC(=O)Cc3cccnc3)s2)o1 | 5 | 1090 | 80 | 240 | – | – | – |
| CC(C)(C)c1cnc(CSc2cnc(Nc3ccc(S(=O)(=O)NCCO)cc3)s2)o1 | 2 | 233 | 10 | 69 | 97 | – | 180 |

The next lines start with results.

| IC50 [2] [nM] | IC50 [3] [nM] | IC50 [4] [nM] | SMILES | IC50 [1] [nM] | Binding [5] [%] | T/C [6] [%] | T/C [7] [%] |
| --- | --- | --- | --- | --- | --- | --- | --- |
| 4 | 78 | 12 | CC(C)(C)c1cnc(CSc2cnc(Nc3ccccc3)s2)o1 | 140 | – | – | – |
| 3 | 130 | 10 | CC(C)(C)c1cnc(CSc2cnc(Nc3cccnc3)s2)o1 | 50 | – | – | – |
| 2 | 9 | 4 | CC(C)(C)c1cnc(CSc2cnc(Nc3ccccn3)s2)o1 | 10 | – | – | – |

Source: ChEMBL document CHEMBL1148265, “Synthesis and biological activity of N-aryl-2-aminothiazoles: potent pan inhibitors of cyclin-dependent kinases” (Bioorg Med Chem Lett, 2004)
